Results taken from ChEMBL document CHEMBL1955770, “Inhibition of S/G2 phase CDK4 reduces mitotic fidelity” (J Biol Chem, 2006).
Active and inactive are the calls of the source. The rule behind the calls is not given here.

Experiments:
MDA-MB-435 = experiment: Antiproliferative activity against human MDA-MB-435 cells assessed as inhibition of S phase after 48 hrs by MTT assay; format: functional, cell-based; conditions: MDA-MB-435, 48 h
Summary of the method: (§1)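 Cells grown in DMEM with 3 mM HEPES and 10% Serum Supreme at 37 °C, 5% CO2. Proliferation read by MTT assay 48 h after drug addition; IC50 given as mean of two separate determinations, each in duplicate.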

[1] = target: Cyclin-dependent kinase 4 (Homo sapiens) (UniProt P11802); experiment: Inhibition of CDK4-mediated Rb phosphorylation at ser 795 in human HCT116 cells at IC90 after 24 hrs by immunoblot analysis; format: cell-based; conditions: HCT-116
Sequence of Cyclin-dependent kinase 4 (Homo sapiens) (P11802 whole entry): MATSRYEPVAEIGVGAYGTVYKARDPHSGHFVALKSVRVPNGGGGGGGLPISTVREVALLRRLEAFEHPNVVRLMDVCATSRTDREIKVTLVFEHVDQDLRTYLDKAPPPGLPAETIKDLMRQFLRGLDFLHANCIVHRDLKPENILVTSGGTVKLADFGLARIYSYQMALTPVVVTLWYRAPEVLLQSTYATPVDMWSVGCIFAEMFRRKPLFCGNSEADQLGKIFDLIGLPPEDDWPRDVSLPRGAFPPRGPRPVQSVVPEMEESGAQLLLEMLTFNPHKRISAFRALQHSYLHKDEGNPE
Summary of the method: (§2)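 Asynchronous HCT-116 cells (DMEM, 3 mM HEPES, 10% serum, 37 °C, 5% CO₂) were given increasing inhibitor doses for 4 or 24 h. Lysis in NETN with phosphatase and protease inhibitors, then SDS-PAGE, nitrocellulose transfer and immunoblot for phospho-Rb (Ser-795) with HRP secondary and chemiluminescence.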

[2] = Inhibition of p38 MAPK using fluorescent substrate by IMAP assay
Summary of the method: (§3)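 Run in-house using IMAP: phosphorylated fluorescent peptide substrate binds preferentially to immobilized metal beads, which quantifies kinase activity. ATP at 3× the Km of each enzyme.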

[3] = target: Cyclin-dependent kinase 4 (Homo sapiens) (UniProt P11802); experiment: Inhibition of CDK4-mediated Rb phosphorylation at ser 795 in human HCT116 cells at 3 times IC90 after 4 hrs by immunoblot analysis; format: cell-based; conditions: HCT-116; summary of the method: as §2
SW480 [4] = experiment: Toxicity in human SW480 cells at 8 uM by MTT assay; format: cell-based; conditions: sw480, 8 µM
A2058 [5] = experiment: Cell cycle arrest in human A2058 cells assessed as accumulation at G1 phase at 2 uM treated 1 hr and measured 10 hr post double hydroxyurea-synchrony release using propidium iodide staining by FACS analysis; format: functional
[6] = Cell cycle arrest in human SK-MEL-13 cells assessed as accumulation at S phase at 2 uM treated 1 hr and measured 12 hr post double hydroxyurea-synchrony release using propidium iodide staining by FACS analysis (reference value: 10 %); format: functional, cell-based
Summary of the method: (§4)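 SK-Mel-13 cells synchronized with 2 mM hydroxyurea, then treated with 2 μM CDK4 inhibitor or left untreated 1 h after release. Harvested at indicated times post-release, ethanol-fixed, propidium iodide/RNase stained, and DNA content read by FACS. Proportions of G1, S and G2/M cells derived with ModFit.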

SW480 [7] = experiment: Toxicity in human SW480 cells at IC50 after 3 days by MTT assay; format: cell-based; conditions: sw480, 72 h
HCT-116 = experiment: Antiproliferative activity against human HCT116 cells assessed as inhibition of S phase after 48 hrs by MTT assay; format: functional, cell-based; conditions: HCT-116, 48 h; summary of the method: as §1
HeLa [8] = experiment: Cell cycle arrest at G2 phase in human HeLa cells at 2 uM treated at early S phase measured after 6-14 hr post thymidine-synchrony release by immunoblot method relative to untreated control
HeLa [9] = experiment: Cell cycle arrest in human HeLa cells assessed as accumulation at G1 phase at 2 uM treated 6 hr and measured 10 hr post double thymidine-synchrony release using propidium iodide staining by FACS analysis (reference value: 68 %); format: functional
HeLa [10] = experiment: Cell cycle arrest at G2 phase in human HeLa cells at 2 uM treated 8 hr and measured 12 hr post-synchrony release using Propidium iodide staining by FACS analysis in presence of p38 MAPK inhibitor SB203580; format: functional, cell-based
HeLa [11] = experiment: Cell cycle arrest in human HeLa cells assessed as accumulation at S phase at 2 uM treated 2 hr and measured 10 hr post double thymidine-synchrony release using propidium iodide staining by FACS analysis (reference value: 1 %); format: functional
Summary of the method: (§5)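 Cells harvested at set times post-release, fixed in 70% ethanol, stained with 5 μg/ml propidium iodide plus 0.5 mg/ml RNase A, and analysed by flow cytometry. Cell-cycle phase fractions calculated by ModFit.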

HeLa [12] = experiment: Cell cycle arrest at G2 phase in human HeLa cells at 2 uM treated 8 hr and measured 12 hr post-synchrony release using Propidium iodide staining by FACS analysis in presence of ATM/ATR signaling inhibitor caffiene; format: functional, cell-based
HeLa [13] = experiment: Cell cycle arrest in human HeLa cells assessed as accumulation at S phase at 2 uM treated 6 hr and measured 8 hr post double thymidine-synchrony release using propidium iodide staining by FACS analysis (reference value: 8 %); format: functional; summary of the method: as §5
[14] = target: Cyclin-dependent kinase 4 (Homo sapiens) (UniProt P11802); experiment: Inhibition of CDK4-mediated Rb phosphorylation at ser 795 in human HCT116 cells at IC90 after 4 hrs by immunoblot analysis; format: cell-based; conditions: HCT-116; summary of the method: as §2
HeLa [15] = experiment: Cell cycle arrest in Rb-deficient human HeLa cells assessed as accumulation at G2/M phase at 2 uM after 24 hrs by FACS analysis; format: functional
Summary of the method: (§6)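 Ethanol-fixed cells stained with propidium iodide/RNase A, DNA content read by FACS, phase and sub-diploid fractions calculated with ModFit.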

Insulin receptor = Insulin receptor (Homo sapiens, UniProt P06213); experiment: Inhibition of insulin receptor using fluorescent substrate by IMAP assay; summary of the method: as §3
Sequence of Insulin receptor (P06213 28-758 limits assumed): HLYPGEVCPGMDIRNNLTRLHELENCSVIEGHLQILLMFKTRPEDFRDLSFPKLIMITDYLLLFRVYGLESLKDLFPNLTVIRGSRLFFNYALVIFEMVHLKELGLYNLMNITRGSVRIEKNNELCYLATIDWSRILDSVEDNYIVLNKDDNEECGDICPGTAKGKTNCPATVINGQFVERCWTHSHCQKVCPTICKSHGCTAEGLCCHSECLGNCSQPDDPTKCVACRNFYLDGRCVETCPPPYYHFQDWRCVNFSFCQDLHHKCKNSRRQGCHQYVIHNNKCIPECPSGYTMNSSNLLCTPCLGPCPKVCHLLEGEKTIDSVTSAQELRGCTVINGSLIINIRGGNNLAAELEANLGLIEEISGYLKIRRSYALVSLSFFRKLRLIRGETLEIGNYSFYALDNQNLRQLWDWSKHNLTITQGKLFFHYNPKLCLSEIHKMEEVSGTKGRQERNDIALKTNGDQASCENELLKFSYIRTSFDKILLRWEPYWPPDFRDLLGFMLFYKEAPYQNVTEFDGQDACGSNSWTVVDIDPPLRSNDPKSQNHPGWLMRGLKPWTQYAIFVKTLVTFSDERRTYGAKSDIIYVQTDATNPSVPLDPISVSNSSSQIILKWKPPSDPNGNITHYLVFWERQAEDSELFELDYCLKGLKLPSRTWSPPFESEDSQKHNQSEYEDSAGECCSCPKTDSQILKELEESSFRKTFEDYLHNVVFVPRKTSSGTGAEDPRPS
Sequence of Insulin receptor (P06213 763-1382 limits assumed): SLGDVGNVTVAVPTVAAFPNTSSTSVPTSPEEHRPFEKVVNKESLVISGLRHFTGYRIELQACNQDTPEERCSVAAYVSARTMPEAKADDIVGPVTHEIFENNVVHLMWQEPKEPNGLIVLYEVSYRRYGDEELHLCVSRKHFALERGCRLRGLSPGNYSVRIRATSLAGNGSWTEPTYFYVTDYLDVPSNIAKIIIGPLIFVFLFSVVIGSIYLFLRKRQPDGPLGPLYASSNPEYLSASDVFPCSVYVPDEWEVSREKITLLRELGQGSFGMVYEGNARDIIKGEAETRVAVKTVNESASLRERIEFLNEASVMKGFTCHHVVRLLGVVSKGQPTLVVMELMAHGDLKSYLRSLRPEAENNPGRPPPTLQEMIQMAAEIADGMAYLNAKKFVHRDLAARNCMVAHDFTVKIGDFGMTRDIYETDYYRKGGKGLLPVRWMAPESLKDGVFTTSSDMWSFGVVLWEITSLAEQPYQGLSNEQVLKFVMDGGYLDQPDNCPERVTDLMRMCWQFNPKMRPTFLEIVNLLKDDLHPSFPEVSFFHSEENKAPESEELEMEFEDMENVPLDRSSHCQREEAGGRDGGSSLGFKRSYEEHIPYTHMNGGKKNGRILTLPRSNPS

[16] = Cell cycle arrest in human SK-MEL-13 cells assessed as accumulation at G2/M phase at 2 uM treated 1 hr and measured 8 hr post double hydroxyurea-synchrony release using propidium iodide staining by FACS analysis (reference value: 16 %); format: functional, cell-based; summary of the method: as §4
[17] = target: Cyclin-dependent kinase 4 (Homo sapiens) (UniProt P11802); experiment: Inhibition of CDK4-mediated Rb phosphorylation at ser 795 in human HCT116 cells at IC50 after 24 hrs by immunoblot analysis; format: cell-based; conditions: HCT-116; summary of the method: as §2
[18] = Cell cycle arrest in human SK-MEL-13 cells assessed as accumulation at G2/M phase at 2 uM treated 1 hr and measured 12 hr post double hydroxyurea-synchrony release using propidium iodide staining by FACS analysis (reference value: 50 %); format: functional, cell-based; summary of the method: as §4
[19] = Cell cycle arrest in human SK-MEL-13 cells assessed as accumulation at G1 phase at 2 uM treated 1 hr and measured 12 hr post double hydroxyurea-synchrony release using propidium iodide staining by FACS analysis (reference value: 40 %); format: functional, cell-based; summary of the method: as §4
A2058 [20] = experiment: Cell cycle arrest in human A2058 cells assessed as accumulation at S phase at 2 uM treated 1 hr and measured 8 hr post double hydroxyurea-synchrony release using propidium iodide staining by FACS analysis (reference value: 52 %); format: functional
HeLa [21] = experiment: Cell cycle arrest in Rb-deficient human HeLa cells assessed as accumulation at sub-diploid phase at 2 uM after 24 hrs by FACS analysis; format: functional; summary of the method: as §6
HeLa [22] = experiment: Cell cycle arrest in human HeLa cells assessed as accumulation at G2/M phase at 2 uM treated 2 hr and measured 10 hr post double thymidine-synchrony release using propidium iodide staining by FACS analysis (reference value: 31 %); format: functional; summary of the method: as §5
[23] = target: Cyclin-dependent kinase 4 (Homo sapiens) (UniProt P11802); experiment: Inhibition of CDK4-mediated Rb phosphorylation at ser 795 in human HCT116 cells at 3 times IC90 after 24 hrs by immunoblot analysis; format: cell-based; conditions: HCT-116; summary of the method: as §2
HeLa [24] = experiment: Cell cycle arrest in human HeLa cells assessed as accumulation at G2/M phase at 2 uM treated 2 hr and measured 8 hr post double thymidine-synchrony release using propidium iodide staining by FACS analysis (reference value: 86 %); format: functional; summary of the method: as §5
[25] = Cell cycle arrest in human SK-MEL-13 cells assessed as accumulation at G1 phase at 2 uM treated 1 hr and measured 8 hr post double hydroxyurea-synchrony release using propidium iodide staining by FACS analysis (reference value: 10 %); format: functional, cell-based; summary of the method: as §4

Row | IC50 (MDA-MB-435) | inhibition [1] | IC50 [2] | inhibition [3] | IC50 (HCT-116) | inhibition [14] | IC50 (Insulin receptor) | inhibition [17] | SMILES | Activity (SW480 [4]) | Activity (A2058 [5]) | Activity [6] | Activity (SW480 [7]) | Activity (HeLa [8]) | Activity (HeLa [9]) | Activity (HeLa [10]) | Activity (HeLa [11]) | Activity (HeLa [12]) | Activity (HeLa [13]) | Activity (HeLa [15]) | Activity [16] | other results
1 | 1.2 µM | Active | > 100 µM | Active | 1.1 µM | Active | 24 µM | Active | COc1cccc(C(=O)c2sc(Nc3ccc(N4CCN(C(C)C)CC4)cc3)nc2N)c1 | Toxic | 7% | 10% | Toxic | Active | 56% | Active | 6% | Active | 5% | 14% | 70% | Activity [18]: 77%; Activity [19]: 13%; Activity (A2058 [20]): 23%; Activity (HeLa [21]): 10%; Activity (HeLa [22]): 90%; inhibition [23]: Active; Activity (HeLa [24]): 84%; Activity [25]: 12%
2 | 3.06 µM | Active | 29 µM | Active | 3.85 µM | Active | 71 µM | Active | CN1CCN(c2ccc(Nc3nc(N)c(C(=O)c4ccc5c(c4)OCCO5)s3)cc2)CC1 | Toxic | 7% | 10% | Toxic | Active | 56% | Active | 6% | Active | 5% | 14% | 70% | Activity [18]: 77%; Activity [19]: 13%; Activity (A2058 [20]): 23%; Activity (HeLa [21]): 10%; Activity (HeLa [22]): 90%; inhibition [23]: Active; Activity (HeLa [24]): 84%; Activity [25]: 12%
